Measurements taken from ChEMBL document CHEMBL1142492 (J Med Chem, 2008).
pIC50: −log10 of the molar value.

Experiments:
[1] = target: Serine/threonine-protein kinase pim-1 (Homo sapiens) (UniProt P11309); test: Inhibition of PIM1 at 3 uM
[2] = target: Serine/threonine-protein kinase pim-2 (Homo sapiens) (UniProt Q9P1W9); test: Inhibition of PIM2 at 3 uM
[3] = target: Serine/threonine-protein kinase TAO1 (Homo sapiens) (UniProt Q7L7X3); test: Inhibition of TAOK1 at 3 uM
[4] = target: Uncharacterized serine/threonine-protein kinase SBK3 (Homo sapiens) (UniProt P0C264); test: Inhibition of SgK110 at 3 uM
[5] = target: Serine/threonine-protein kinase SIK2 (Homo sapiens) (UniProt Q9H0K1); test: Inhibition of SNF1LK2 at 3 uM
[6] = target: Proto-oncogene tyrosine-protein kinase Src (Homo sapiens) (UniProt P12931); test: Inhibition of SRC at 3 uM
[7] = target: Dual specificity protein kinase TTK (Homo sapiens) (UniProt P33981); test: Inhibition of TTK at 3 uM
Dual specificity protein kinase TTK (Homo sapiens), sequence (P33981 whole entry): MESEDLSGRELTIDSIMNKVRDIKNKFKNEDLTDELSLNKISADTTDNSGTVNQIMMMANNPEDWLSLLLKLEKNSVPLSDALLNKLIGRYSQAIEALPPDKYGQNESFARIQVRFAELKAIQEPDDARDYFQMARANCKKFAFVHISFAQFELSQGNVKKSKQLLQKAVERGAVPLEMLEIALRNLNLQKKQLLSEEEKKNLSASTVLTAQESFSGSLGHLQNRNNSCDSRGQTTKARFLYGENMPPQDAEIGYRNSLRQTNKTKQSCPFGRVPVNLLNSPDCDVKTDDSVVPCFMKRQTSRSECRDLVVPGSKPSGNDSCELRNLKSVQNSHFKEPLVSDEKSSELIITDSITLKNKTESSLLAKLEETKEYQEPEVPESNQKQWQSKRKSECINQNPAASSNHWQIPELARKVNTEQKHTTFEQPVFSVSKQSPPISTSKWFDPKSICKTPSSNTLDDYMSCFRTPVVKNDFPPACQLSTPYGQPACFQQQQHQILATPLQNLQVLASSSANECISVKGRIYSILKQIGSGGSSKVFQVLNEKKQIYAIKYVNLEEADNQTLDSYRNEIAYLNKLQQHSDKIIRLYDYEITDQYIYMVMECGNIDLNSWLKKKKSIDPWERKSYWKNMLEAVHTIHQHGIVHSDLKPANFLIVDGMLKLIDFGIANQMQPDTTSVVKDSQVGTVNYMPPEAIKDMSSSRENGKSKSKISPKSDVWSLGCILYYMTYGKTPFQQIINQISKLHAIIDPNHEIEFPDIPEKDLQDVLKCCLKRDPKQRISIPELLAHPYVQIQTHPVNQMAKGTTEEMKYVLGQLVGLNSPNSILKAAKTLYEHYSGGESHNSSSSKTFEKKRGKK

[8] = target: Serine/threonine-protein kinase ULK3 (Homo sapiens) (UniProt Q6PHR2); test: Inhibition of ULK3 at 3 uM
[9] = target: T1, Epidermal growth factor receptor (Homo sapiens) (UniProt P04626+P00533+Q15303+P21860); test: Inhibition of EGFR L747-S752del,P753S mutant at 3 uM; format: protein assay
[10] = system: Epidermal growth factor receptor (Homo sapiens), P00533 [L858R]; test: Inhibition of EGFR L858R mutant at 3 uM; format: protein assay
Epidermal growth factor receptor (Homo sapiens), P00533 [L858R], sequence (P00533 whole entry L858R): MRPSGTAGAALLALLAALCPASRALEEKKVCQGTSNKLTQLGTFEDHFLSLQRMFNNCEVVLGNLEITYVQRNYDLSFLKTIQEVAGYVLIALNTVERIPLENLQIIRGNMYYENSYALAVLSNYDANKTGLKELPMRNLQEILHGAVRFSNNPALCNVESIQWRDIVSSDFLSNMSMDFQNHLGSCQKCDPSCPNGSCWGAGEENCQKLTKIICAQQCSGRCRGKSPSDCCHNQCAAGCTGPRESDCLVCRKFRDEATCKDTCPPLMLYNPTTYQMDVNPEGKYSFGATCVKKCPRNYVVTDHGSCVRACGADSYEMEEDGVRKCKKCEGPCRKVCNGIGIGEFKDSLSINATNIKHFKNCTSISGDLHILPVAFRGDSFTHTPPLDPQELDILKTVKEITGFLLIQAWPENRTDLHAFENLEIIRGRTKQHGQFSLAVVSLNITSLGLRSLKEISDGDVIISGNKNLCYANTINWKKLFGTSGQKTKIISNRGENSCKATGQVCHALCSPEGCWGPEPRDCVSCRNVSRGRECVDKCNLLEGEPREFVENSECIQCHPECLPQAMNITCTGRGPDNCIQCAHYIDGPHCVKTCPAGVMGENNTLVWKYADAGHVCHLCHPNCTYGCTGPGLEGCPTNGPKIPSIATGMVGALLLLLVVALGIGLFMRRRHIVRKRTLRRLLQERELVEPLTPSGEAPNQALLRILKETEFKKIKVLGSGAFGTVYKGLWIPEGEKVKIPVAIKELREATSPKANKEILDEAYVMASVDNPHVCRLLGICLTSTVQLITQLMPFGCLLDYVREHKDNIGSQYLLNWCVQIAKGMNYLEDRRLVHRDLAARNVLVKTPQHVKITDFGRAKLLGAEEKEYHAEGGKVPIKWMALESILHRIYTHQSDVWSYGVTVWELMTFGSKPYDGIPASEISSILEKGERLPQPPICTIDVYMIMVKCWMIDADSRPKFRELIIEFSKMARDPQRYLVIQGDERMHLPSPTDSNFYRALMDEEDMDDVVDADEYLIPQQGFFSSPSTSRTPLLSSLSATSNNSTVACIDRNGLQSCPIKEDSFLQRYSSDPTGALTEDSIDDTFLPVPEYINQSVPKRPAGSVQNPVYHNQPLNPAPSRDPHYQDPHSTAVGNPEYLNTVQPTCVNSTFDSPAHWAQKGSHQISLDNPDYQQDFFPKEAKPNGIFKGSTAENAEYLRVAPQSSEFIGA
Summary of the method: (§1)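 Single-concentration kinase panel scoring: each value is the percentage of enzyme activity remaining relative to a DMSO-only control. An activity statistically indistinct from DMSO control was scored "no hit".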

[11] = target: T1, Epidermal growth factor receptor (Homo sapiens); test: Inhibition of EGFR S752-I759del mutant at 3 uM; format: protein assay; summary of the method: as §1
[12] = system: Mast/stem cell growth factor receptor Kit (Homo sapiens), P10721 [V559D,V654A]; test: Inhibition of KIT V559D,V654A mutant at 3 uM
[13] = system: eIF-2-alpha kinase GCN2 (Homo sapiens), Q9P2K8 [S808G]; test: Inhibition of GCN2 Kin.Dom.2,S808G mutant at 3 uM
[14] = target: Tyrosine-protein kinase Lyn (Homo sapiens) (UniProt P07948); test: Inhibition of LYN at 3 uM
[15] = target: Mitogen-activated protein kinase kinase kinase kinase 2 (Homo sapiens) (UniProt Q12851); test: Inhibition of MAP4K2 at 3 uM
[16] = target: Mitogen-activated protein kinase kinase kinase kinase 5 (Homo sapiens) (UniProt Q9Y4K4); test: Inhibition of MAP4K5 at 3 uM
[17] = target: Serine/threonine-protein kinase MARK2 (Homo sapiens) (UniProt Q7KZI7); test: Inhibition of MARK2 at 3 uM
[18] = target: MAP/microtubule affinity-regulating kinase 4 (Homo sapiens) (UniProt Q96L34); test: Inhibition of MARK4 at 3 uM
[19] = target: Serine/threonine-protein kinase NLK (Homo sapiens) (UniProt Q9UBE8); test: Inhibition of NLK at 3 uM
[20] = target: Cyclin-dependent kinase 16 (Homo sapiens) (UniProt Q00536); test: Inhibition of PCTK1 at 3 uM
[21] = target: Serine/threonine-protein kinase PLK4 (Homo sapiens) (UniProt O00444); test: Inhibition of PLK4 at 3 uM
[22] = target: Protein kinase C epsilon type (Homo sapiens) (UniProt Q02156); test: Inhibition of PRKCE at 3 uM
[23] = target: Protein-tyrosine kinase 2-beta (Homo sapiens) (UniProt Q14289); test: Inhibition of PTK2B at 3 uM
[24] = target: Serine/threonine-protein kinase RIO3 (Homo sapiens) (UniProt O14730); test: Inhibition of RIOK3 at 3 uM
[25] = target: BDNF/NT-3 growth factors receptor (Homo sapiens) (UniProt Q16620); test: Inhibition of TRKB at 3 uM
BDNF/NT-3 growth factors receptor (Homo sapiens), sequence (Q16620 32-822 limits assumed): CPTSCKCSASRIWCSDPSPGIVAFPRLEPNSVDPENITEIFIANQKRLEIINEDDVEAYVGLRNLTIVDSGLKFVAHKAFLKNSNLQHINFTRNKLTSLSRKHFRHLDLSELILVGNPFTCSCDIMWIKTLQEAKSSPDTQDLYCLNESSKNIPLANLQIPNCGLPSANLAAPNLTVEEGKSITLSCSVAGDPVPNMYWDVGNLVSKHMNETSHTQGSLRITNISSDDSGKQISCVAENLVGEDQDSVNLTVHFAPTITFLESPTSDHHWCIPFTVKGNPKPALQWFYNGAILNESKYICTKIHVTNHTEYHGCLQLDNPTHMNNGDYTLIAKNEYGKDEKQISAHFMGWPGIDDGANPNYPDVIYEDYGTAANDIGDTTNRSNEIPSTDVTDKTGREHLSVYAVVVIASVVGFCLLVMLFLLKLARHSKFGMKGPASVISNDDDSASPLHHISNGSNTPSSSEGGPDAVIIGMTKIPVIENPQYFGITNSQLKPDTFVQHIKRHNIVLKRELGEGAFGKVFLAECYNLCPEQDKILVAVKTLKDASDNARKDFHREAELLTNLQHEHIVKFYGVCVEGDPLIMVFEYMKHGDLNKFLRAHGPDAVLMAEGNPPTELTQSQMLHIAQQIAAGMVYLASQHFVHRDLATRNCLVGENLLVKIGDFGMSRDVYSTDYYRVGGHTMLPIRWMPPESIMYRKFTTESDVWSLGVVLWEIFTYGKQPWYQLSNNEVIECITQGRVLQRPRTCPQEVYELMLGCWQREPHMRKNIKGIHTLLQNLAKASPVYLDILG

[26] = target: Wee1-like protein kinase 2 (Homo sapiens) (UniProt P0C1S8); test: Inhibition of WEE2 at 3 uM
[27] = target: Serine/threonine-protein kinase 32C (Homo sapiens) (UniProt Q86UX6); test: Inhibition of YANK3 at 3 uM
[28] = target: RAC-alpha serine/threonine-protein kinase (Homo sapiens, UniProt P31749); test: Inhibition of AKT1 after 55 mins
[29] = Inhibition of myosin light chain bisphosphorylation in rat A7r5 cells after 1 hr
[30] = target: Angiotensin-converting enzyme (Oryctolagus cuniculus) (UniProt P12822); test: Inhibition of rabbit ACE at 3 uM
Summary of the method: (§2)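 Counter-screen binding/enzyme panel at single 3 μM, n=2; results as percent inhibition. Species per target as listed (rat NMDA, GABAA sites; human receptors, transporters; rabbit ACE).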

[31] = target: Alpha-1D adrenergic receptor (Homo sapiens) (UniProt P25100); test: Inhibition of human adrenergic Alpha-1D receptor at 3 uM; summary of the method: as §2
[32] = target: Activin receptor type-2B (Homo sapiens) (UniProt Q13705); test: Inhibition of ACVR2B at 3 uM
[33] = target: 5'-AMP-activated protein kinase catalytic subunit alpha-1 (Homo sapiens) (UniProt Q13131); test: Inhibition of AMPKalpha1 at 3 uM
[34] = target: 5'-AMP-activated protein kinase catalytic subunit alpha-2 (Homo sapiens) (UniProt P54646); test: Inhibition of AMPKalpha2 at 3 uM
5'-AMP-activated protein kinase catalytic subunit alpha-2 (Homo sapiens), sequence (P54646 whole entry, looked up): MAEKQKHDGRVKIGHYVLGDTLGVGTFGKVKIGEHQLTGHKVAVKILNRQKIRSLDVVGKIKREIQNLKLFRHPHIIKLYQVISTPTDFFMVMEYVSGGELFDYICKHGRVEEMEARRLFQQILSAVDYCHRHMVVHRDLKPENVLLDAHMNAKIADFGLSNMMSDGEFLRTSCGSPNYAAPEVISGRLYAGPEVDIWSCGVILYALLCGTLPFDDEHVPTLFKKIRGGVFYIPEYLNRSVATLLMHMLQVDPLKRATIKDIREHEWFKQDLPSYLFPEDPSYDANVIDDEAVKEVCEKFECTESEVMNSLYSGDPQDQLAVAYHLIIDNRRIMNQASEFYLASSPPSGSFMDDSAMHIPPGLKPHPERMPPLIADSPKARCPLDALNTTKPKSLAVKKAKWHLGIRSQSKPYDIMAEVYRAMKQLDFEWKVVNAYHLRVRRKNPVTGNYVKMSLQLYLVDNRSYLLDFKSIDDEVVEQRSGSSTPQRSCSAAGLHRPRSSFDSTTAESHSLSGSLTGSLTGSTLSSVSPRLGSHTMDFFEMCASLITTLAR

[35] = target: NUAK family SNF1-like kinase 1 (Homo sapiens) (UniProt O60285); test: Inhibition of ARK5 at 3 uM
[36] = target: Serine/threonine-protein kinase Chk2 (Homo sapiens) (UniProt O96017); test: Inhibition of CHEK2 at 3 uM
[37] = target: Serine/threonine-protein kinase DCLK2 (Homo sapiens) (UniProt Q8N568); test: Inhibition of DCAMKL2 at 3 uM
[38] = target: Serine/threonine-protein kinase DCLK3 (Homo sapiens) (UniProt Q9C098); test: Inhibition of DCAMKL3 at 3 uM
[39] = target: Calcium/calmodulin-dependent protein kinase type II subunit alpha (Homo sapiens) (UniProt Q9UQM7); test: Inhibition of CAMK2A at 3 uM
[40] = target: Ephrin type-B receptor 2 (Homo sapiens) (UniProt P29323); test: Inhibition of EPHB2 at 3 uM; summary of the method: as §1
[41] = target: Mitogen-activated protein kinase 7 (Homo sapiens) (UniProt Q13164); test: Inhibition of ERK5 at 3 uM; summary of the method: as §1
Sus scrofa = organism: Sus scrofa; details: 25 uM
Rattus norvegicus [42] = organism: Rattus norvegicus; details: 3 uM
Rattus norvegicus [43] = organism: Rattus norvegicus; details: 3 uM; remark: listed apart in the source
Homo sapiens = organism: Homo sapiens; details: 3 uM
Rattus norvegicus [44] = organism: Rattus norvegicus; details: 3 uM; remark: listed apart in the source

Serine/threonine-protein kinase TAO1 (Homo sapiens), sequence (Q7L7X3 whole entry): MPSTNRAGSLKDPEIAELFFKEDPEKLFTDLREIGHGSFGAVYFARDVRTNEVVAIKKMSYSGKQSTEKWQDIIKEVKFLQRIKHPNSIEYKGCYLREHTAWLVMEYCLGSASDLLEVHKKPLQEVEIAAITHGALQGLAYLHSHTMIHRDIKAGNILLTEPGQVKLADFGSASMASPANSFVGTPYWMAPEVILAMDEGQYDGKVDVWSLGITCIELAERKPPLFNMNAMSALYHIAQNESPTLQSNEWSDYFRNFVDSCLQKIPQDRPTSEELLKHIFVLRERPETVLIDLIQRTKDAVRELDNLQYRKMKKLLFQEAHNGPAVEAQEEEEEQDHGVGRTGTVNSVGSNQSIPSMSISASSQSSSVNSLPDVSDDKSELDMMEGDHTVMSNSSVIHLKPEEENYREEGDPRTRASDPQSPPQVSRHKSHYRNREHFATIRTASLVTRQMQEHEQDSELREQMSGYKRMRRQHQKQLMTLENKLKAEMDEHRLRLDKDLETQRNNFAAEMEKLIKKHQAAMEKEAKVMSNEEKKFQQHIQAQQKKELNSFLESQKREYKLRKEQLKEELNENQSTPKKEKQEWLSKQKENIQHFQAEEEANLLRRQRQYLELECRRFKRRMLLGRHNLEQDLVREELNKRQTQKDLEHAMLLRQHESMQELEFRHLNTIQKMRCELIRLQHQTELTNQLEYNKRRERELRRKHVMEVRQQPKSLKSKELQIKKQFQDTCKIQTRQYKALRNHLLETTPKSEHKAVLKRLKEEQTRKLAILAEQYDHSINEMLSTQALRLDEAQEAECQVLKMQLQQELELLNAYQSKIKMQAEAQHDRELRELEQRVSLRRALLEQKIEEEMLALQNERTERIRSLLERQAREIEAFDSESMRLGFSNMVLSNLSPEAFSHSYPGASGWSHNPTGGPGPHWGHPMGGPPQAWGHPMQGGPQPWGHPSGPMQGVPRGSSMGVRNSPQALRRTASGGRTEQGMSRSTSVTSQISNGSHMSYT
Serine/threonine-protein kinase pim-2 (Homo sapiens), sequence (Q9P1W9 whole entry, looked up): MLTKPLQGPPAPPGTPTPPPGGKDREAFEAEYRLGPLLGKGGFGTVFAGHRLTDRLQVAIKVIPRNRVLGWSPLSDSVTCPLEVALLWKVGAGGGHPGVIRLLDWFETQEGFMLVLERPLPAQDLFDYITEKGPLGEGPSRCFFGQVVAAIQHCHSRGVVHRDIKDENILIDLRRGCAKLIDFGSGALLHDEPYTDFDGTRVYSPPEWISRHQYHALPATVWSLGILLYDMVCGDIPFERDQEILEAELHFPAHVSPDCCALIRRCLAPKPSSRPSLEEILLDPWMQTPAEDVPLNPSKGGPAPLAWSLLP
Serine/threonine-protein kinase pim-1 (Homo sapiens), sequence (P11309 whole entry, looked up): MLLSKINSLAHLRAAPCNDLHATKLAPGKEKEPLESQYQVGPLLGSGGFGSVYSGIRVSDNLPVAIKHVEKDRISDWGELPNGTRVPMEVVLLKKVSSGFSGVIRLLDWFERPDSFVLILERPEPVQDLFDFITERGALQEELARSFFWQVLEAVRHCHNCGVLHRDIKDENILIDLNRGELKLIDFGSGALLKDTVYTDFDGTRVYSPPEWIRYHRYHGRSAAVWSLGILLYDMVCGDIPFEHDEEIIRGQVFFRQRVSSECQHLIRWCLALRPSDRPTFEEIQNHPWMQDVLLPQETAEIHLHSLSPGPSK

Compound `CN(C)CCOc1cc(-c2cn[nH]c2)ccc1NC(=O)C1COc2ccccc2O1` (stereo unspecified) [SR-3677] has an inhibition [1] of under 10%, an inhibition [2] of under 10% and an inhibition [3] of under 10%. For the same compound, the inhibition [4] was under 10%, the inhibition [5] was under 10% and the inhibition [6] was under 10%. For the same compound, the inhibition [7] was under 10%, the inhibition [8] was under 10% and the inhibition [9] was under 10%. For the same compound, the inhibition [10] was under 10%, the inhibition [11] was under 10% and the inhibition [12] was under 10%. For the same compound, the inhibition [13] was under 10%, the inhibition [14] was under 10% and the inhibition [15] was under 10%. The inhibition [16] was under 10%, the inhibition [17] was under 10% and the inhibition [18] was under 10%. For the same compound, the inhibition [19] was under 10%, the inhibition [20] was under 10% and the inhibition [21] was under 10%. For the same compound, the inhibition [22] was under 10%, the inhibition [23] was under 10% and the inhibition [24] was under 10%. The inhibition [25] was under 10%, the inhibition [26] was under 10% and the inhibition [27] was under 10%. The pIC50 [28] was 5.13, the pIC50 [29] was 8.46 and the inhibition [30] was 1%. The inhibition [31] was 43%, the inhibition [32] was under 10% and the inhibition [33] was under 10%. For the same compound, the inhibition [34] was under 10%, the inhibition [35] was under 10% and the inhibition [36] was under 10%. It also gave an inhibition [37] of under 10%, an inhibition [38] of under 10% and an inhibition [39] of under 10%. The inhibition [40] was under 10%, the inhibition [41] was under 10% and the inhibition (Sus scrofa) was 90%. The inhibition (Rattus norvegicus [42]) was 47%, the inhibition (Rattus norvegicus [43]) was -6% and the inhibition (Homo sapiens) was 7%. For the same compound, the inhibition (Rattus norvegicus [44]) was 17%.
